Entries after “also recorded” stand apart in the source; their conditions may differ.
How the values were obtained:
[1] = tested on: HLA-A2 molecules on T2 cell surface; assay: T2 cell binding assay; design: species or system human; settings: in words
Outline: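 T2 cells (1 × 10^6/mL) incubated 18 h at 37°C, 5% CO2 with 50 µg/mL peptide in RPMI-1640 plus 3 µg/mL human β2-microglobulin; no-peptide blank included. Washed three times in PBS, stained 30 min with FITC anti-HLA-A2, MFI read by flow cytometry. FI = (MFI peptide − MFI blank)/MFI blank. Classes: FI >1.0 high, 0.5–1.0 medium, <0.5 low.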

CD8+T cells = assay: IFN-γ ELISA of DC/CD8+T cell co-culture supernatant; format: cell-based, human; settings: for IFN-γ content in culture medium (ELISA): 12th day of co-cultivation of DCs and CD8+T cells, compared with NP-CTL; for capacity of induced CTLs to produce IFN-γ: ELISA and ELISPOT taken together, compared to other peptides of CT23
CTLs = assay: IFN-γ ELISPOT of peptide-induced CTLs; format: cell-based, human; settings: CTLs 1 × 10^5 cells/well, 20 hours; compared to NP-CTL
Outline: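 CTLs from HLA-A2+ donor CD8+ T cells stimulated with DCs loaded with peptide (50 μg/mL) or recombinant protein (100 μg/mL). Ratio 10:1, rhIL-2 20 ng/mL, restimulation days 7 and 12, harvested day 15. Added to anti-IFN-γ-coated wells with PHA positive and background control wells; 20 h at 37°C, 5% CO2. Biotinylated antibody, streptavidin–enzyme conjugate and substrate added; spots counted by analyzer.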

U87 (HLA-A *0201+,CT23+) = assay: Cytotoxicity assay; format: cell-based, human; settings: LDH release, effector:target 50:1, 4 h; mean±standard deviation; SD
Outline: (§1)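 Effectors: CD8+ T cells from HLA-A2+ donor PBMCs, co-cultured 10:1 with peptide- or protein-loaded DCs. rhIL-2 20 ng/mL from day 2; restimulated days 7 and 12; collected day 15. Targets grown in RPMI-1640/10% FBS. After 4 h, supernatant incubated with LDH substrate 30 min at RT in the dark, then stopped and read at OD490. Killing % = (experimental − effector and target spontaneous release)/(target maximum − target spontaneous release).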

[2] = tested on: OVCAR-3 (HLA-A *0201+, CT23+); assay: Cytotoxicity assay; format: cell-based, human; settings: LDH release, effector:target 50:1, 4 h; mean±standard deviation; SD
Outline: as §1

[3] = tested on: SKOV3 (HLA-A *0201−, CT23+); assay: Cytotoxicity assay; format: cell-based, human; settings: LDH release, effector:target 50:1, 4 h
Outline: as §1

[4] = tested on: T2 cells loaded with peptide P7; assay: Cytotoxicity assay; format: cell-based, human; settings: LDH release, effector:target 50:1, 4 h; mean±standard deviation; SD
Outline: as §1

[5] = tested on: T2 cells without loading peptides; assay: Cytotoxicity assay; format: cell-based, human; settings: LDH release, effector:target 50:1, 4 h
Outline: as §1

Sequence	binding affinity to HLA-A2 molecules (class by FI) [1]	IFN-γ content in culture medium (ELISA) (CD8+T cells)	capacity of induced CTLs to produce IFN-γ (CD8+T cells)	also measured
ALLTPTWKA [P1]	higher binding affinity	statistical significance compared with NP-CTL	stronger capacity to produce IFN-γ	–
ALLVLCYSI [P7]	higher binding affinity; also recorded: highest binding affinity	highest IFN-γ secretion	stronger capacity to produce IFN-γ	number of IFN-γ-positive cells (ELISPOT) (CTLs): significant statistical difference; killing rate of peptide-induced CTLs on U87 (U87 (HLA-A *0201+,CT23+)): 31.42 ± 0.85%; killing rate of peptide-induced CTLs on OVCAR-3 [2]: 31.81 ± 9.82%; killing effect of peptide-induced CTLs on HLA-A*0201 negative SKOV3 tumor cells [3]: no killing effect; also recorded: did not exhibit any killing effect; killing rate of P7-induced CTLs on T2 cells loaded with peptide P7 [4]: 64.95 ± 6.09%; killing effect of P7-induced CTLs on T2 cells without loaded peptide P7 [5]: did not exhibit any significant killing effect; also recorded: no killing effect
LLASQSLSI [P6]	higher binding affinity	statistical significance compared with NP-CTL	stronger capacity to produce IFN-γ	–
MIMENIQEL [P5]	higher binding affinity	–	–	–
QLPHTEALL [P4]	higher binding affinity	statistical significance compared with NP-CTL	stronger capacity to produce IFN-γ	–
RLSNNVEEL [P2]	higher binding affinity	–	–	–
VLCSQPVSI [P3]	moderate	–	–	–

Source: PMC10730135 (Human Vaccines & Immunotherapeutics, 2023)
